Source: ChEMBL document CHEMBL3608232, “Exploring the Existing Drug Space for Novel pTyr Mimetic and SHP2 Inhibitors” (ACS Med Chem Lett, 2015)
Active and inactive are the calls of the source. The rule behind the calls is not given here.

Columns and labels:
[1] = biological target: T1, Tyrosine-protein phosphatase non-receptor type 11 (Homo sapiens) (UniProt Q06124); experiment: Inhibition of phosphatase activity of SHP2 (unknown origin) using pNPP as a substrate at 50 uM after 10 mins by spectrophotometer analysis
T1 sequence (whole entry): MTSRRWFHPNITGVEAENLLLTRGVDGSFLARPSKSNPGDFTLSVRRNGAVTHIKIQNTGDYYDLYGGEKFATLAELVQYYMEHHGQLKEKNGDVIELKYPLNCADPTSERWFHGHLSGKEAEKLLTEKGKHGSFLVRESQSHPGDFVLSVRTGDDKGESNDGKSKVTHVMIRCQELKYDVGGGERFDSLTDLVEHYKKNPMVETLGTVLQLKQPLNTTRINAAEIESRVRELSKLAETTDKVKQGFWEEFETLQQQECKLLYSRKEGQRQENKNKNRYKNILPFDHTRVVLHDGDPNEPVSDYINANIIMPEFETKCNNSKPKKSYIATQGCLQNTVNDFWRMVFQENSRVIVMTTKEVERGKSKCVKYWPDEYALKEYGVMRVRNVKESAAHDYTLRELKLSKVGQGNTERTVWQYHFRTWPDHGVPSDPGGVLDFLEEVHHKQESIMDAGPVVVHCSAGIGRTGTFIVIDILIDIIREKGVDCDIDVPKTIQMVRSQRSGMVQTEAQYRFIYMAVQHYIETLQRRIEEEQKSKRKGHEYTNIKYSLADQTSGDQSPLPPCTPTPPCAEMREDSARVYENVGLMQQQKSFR

NCI-H1975 = experiment: Cytotoxicity against human NCI-H1975 cells by MTT assay; assay type: functional, cell-based
[2] = biological target: T2, Low molecular weight phosphotyrosine protein phosphatase (Homo sapiens, UniProt P24666); experiment: Inhibition of phosphatase activity of human LMWPTP using pNPP as a substrate after 10 mins by spectrophotometer analysis
T2 sequence (P24666 whole entry): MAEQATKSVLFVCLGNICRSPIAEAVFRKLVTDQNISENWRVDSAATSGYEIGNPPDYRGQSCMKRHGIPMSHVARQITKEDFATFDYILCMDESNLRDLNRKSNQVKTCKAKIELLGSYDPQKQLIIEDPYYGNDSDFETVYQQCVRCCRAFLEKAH

[3] = biological target: Receptor-type tyrosine-protein phosphatase mu (Homo sapiens, UniProt P28827); experiment: Inhibition of phosphatase activity of human PTPmu using pNPP as a substrate after 10 mins by spectrophotometer analysis
Receptor-type tyrosine-protein phosphatase mu, sequence (P28827 whole entry): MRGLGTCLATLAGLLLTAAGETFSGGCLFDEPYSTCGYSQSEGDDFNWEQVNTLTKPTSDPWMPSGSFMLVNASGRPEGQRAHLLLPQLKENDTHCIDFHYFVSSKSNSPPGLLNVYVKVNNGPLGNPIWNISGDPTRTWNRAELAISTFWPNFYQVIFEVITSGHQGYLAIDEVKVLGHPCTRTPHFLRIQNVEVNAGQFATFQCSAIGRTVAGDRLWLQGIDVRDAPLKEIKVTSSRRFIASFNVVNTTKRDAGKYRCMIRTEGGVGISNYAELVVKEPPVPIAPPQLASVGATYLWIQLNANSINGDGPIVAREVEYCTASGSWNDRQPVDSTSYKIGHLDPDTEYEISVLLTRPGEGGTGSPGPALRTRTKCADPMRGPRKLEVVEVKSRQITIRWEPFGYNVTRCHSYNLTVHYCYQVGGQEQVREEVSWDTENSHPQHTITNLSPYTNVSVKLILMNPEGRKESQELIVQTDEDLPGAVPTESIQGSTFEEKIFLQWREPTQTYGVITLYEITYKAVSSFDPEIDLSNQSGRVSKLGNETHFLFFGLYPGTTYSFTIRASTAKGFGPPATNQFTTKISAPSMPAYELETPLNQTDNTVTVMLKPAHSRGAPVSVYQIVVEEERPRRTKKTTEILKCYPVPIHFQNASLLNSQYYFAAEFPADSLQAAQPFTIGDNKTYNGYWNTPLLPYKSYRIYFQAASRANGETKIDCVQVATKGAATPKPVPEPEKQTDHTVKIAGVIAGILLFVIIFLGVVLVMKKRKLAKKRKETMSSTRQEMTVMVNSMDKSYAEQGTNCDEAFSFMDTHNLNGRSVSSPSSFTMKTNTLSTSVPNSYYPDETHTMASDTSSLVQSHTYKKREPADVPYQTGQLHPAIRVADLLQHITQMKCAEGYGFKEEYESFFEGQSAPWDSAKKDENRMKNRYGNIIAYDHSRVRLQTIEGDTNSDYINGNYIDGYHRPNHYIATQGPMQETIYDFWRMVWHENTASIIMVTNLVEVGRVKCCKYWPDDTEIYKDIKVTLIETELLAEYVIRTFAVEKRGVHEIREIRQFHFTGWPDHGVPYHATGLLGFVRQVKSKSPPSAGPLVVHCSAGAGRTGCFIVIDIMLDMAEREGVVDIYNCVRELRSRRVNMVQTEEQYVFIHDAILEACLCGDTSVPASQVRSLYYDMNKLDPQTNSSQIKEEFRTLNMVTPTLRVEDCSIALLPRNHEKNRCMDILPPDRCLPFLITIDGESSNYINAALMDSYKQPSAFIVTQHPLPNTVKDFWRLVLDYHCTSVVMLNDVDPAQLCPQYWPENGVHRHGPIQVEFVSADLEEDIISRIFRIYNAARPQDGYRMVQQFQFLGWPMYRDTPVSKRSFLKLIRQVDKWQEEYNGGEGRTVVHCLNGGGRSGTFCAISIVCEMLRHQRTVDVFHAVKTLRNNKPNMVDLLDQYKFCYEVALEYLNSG

[4] = biological target: T3, Tyrosine-protein phosphatase non-receptor type 9 (Homo sapiens, UniProt P43378); experiment: Inhibition of phosphatase activity of human Meg2 using pNPP as a substrate after 10 mins by spectrophotometer analysis
T3 sequence (P43378 whole entry): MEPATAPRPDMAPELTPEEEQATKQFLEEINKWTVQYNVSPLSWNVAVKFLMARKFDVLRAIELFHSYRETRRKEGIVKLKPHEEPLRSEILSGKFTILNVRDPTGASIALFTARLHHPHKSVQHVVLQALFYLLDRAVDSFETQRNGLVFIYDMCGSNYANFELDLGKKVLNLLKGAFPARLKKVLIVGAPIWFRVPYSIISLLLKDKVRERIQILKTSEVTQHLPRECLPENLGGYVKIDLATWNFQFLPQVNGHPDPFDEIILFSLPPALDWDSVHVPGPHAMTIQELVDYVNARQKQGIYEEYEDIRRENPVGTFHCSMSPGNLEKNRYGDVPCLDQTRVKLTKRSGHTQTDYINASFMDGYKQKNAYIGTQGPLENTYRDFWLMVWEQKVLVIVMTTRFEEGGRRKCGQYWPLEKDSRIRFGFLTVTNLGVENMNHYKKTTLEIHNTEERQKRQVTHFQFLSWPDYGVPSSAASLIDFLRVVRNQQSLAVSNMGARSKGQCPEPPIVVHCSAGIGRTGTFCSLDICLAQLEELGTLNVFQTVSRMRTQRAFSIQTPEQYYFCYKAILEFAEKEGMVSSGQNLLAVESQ

[5] = biological target: Receptor-type tyrosine-protein phosphatase gamma (Homo sapiens, UniProt P23470); experiment: Inhibition of phosphatase activity of human PTPgamma using pNPP as a substrate after 10 mins by spectrophotometer analysis
Receptor-type tyrosine-protein phosphatase gamma, sequence (P23470 whole entry): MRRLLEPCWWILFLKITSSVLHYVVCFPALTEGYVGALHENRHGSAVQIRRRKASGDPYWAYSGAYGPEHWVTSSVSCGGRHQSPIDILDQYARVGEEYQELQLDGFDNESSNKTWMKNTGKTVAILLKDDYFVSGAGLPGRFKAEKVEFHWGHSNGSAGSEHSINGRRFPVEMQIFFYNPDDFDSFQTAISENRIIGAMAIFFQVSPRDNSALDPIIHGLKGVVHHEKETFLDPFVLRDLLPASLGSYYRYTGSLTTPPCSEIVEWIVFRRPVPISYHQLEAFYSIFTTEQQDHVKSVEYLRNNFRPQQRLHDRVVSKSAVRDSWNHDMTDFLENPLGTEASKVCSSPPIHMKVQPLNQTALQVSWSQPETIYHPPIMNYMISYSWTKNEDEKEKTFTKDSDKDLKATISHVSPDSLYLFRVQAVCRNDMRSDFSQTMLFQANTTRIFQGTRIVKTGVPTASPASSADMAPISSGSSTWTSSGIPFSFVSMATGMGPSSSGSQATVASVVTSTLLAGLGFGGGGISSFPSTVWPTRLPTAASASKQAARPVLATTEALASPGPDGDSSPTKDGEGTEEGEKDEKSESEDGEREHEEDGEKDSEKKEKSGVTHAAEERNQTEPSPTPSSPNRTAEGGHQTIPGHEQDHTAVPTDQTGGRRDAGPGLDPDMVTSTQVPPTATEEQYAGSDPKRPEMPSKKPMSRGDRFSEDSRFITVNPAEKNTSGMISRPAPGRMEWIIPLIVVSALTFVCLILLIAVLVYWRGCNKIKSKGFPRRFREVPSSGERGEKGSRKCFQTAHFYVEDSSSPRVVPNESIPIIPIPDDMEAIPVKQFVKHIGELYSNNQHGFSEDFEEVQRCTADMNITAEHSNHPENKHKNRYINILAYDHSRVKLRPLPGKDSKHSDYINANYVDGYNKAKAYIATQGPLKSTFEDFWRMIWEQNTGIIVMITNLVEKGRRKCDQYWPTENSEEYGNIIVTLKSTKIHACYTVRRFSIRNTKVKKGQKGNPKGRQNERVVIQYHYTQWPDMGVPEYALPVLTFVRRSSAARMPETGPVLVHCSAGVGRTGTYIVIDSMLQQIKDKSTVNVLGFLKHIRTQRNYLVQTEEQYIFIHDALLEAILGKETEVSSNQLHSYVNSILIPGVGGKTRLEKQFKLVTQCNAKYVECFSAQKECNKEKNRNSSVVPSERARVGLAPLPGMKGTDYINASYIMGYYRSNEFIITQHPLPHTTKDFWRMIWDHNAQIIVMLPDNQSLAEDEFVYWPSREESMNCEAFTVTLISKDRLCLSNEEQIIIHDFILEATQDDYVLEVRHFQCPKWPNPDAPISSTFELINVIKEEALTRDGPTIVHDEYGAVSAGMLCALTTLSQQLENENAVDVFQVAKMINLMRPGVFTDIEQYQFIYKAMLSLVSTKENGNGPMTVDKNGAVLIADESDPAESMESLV

[6] = biological target: Receptor-type tyrosine-protein phosphatase alpha (Homo sapiens, UniProt P18433); experiment: Inhibition of phosphatase activity of human PTPalpha using pNPP as a substrate after 10 mins by spectrophotometer analysis
Receptor-type tyrosine-protein phosphatase alpha, sequence (P18433 whole entry): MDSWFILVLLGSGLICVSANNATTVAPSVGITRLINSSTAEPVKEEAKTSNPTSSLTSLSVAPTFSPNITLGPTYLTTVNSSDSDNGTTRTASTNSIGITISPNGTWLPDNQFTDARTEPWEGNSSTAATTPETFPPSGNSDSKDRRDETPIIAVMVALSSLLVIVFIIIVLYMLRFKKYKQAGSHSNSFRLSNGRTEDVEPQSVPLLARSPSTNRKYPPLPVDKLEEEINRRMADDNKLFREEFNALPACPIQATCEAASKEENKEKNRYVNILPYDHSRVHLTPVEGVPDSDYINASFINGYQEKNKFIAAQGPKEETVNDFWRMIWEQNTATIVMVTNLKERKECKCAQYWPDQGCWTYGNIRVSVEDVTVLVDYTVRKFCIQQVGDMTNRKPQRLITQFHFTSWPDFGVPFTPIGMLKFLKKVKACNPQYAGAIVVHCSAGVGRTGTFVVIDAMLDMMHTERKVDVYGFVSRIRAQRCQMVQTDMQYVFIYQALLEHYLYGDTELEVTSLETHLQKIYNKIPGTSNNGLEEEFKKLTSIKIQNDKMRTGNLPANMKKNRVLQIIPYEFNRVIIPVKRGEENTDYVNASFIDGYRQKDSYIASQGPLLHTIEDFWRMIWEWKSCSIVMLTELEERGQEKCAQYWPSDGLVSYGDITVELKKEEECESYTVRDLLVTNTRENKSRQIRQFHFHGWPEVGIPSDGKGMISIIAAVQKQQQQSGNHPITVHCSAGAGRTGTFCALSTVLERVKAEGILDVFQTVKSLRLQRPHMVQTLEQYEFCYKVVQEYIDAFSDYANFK

[7] = biological target: T4, Serine/threonine-protein phosphatase 5 (Homo sapiens, UniProt P53041); experiment: Inhibition of phosphatase activity of human PP5 using pNPP as a substrate after 10 mins by spectrophotometer analysis
T4 sequence (P53041 whole entry): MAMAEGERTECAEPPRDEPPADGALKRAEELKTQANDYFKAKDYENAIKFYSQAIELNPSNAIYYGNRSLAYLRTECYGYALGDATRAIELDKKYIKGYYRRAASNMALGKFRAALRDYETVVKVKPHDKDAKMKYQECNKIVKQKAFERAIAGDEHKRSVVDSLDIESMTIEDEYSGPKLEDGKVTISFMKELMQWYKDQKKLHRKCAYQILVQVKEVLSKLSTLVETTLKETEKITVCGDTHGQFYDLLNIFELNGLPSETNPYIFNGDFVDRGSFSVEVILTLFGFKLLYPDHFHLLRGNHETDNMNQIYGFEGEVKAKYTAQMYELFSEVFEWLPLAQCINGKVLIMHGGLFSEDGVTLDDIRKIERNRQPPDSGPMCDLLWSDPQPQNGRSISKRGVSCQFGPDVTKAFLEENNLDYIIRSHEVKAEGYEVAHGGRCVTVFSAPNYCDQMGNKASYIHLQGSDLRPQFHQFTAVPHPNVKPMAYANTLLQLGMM

[8] = biological target: Receptor-type tyrosine-protein phosphatase F (Homo sapiens, UniProt P10586); experiment: Inhibition of phosphatase activity of human LAR using pNPP as a substrate after 10 mins by spectrophotometer analysis
[9] = biological target: Dual specificity protein phosphatase 3 (Homo sapiens, UniProt P51452); experiment: Inhibition of phosphatase activity of human VHR using pNPP as a substrate after 10 mins by spectrophotometer analysis
Dual specificity protein phosphatase 3, sequence (P51452 whole entry): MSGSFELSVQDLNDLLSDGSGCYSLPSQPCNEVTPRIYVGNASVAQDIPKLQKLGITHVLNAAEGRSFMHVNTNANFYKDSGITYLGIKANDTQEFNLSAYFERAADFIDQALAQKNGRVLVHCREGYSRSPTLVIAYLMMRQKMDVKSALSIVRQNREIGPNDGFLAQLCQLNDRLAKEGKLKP

[10] = biological target: T5, Tyrosine-protein phosphatase non-receptor type 22 (Homo sapiens, UniProt Q9Y2R2); experiment: Inhibition of phosphatase activity of human LYP using pNPP as a substrate after 10 mins by spectrophotometer analysis
T5 sequence (Q9Y2R2 whole entry): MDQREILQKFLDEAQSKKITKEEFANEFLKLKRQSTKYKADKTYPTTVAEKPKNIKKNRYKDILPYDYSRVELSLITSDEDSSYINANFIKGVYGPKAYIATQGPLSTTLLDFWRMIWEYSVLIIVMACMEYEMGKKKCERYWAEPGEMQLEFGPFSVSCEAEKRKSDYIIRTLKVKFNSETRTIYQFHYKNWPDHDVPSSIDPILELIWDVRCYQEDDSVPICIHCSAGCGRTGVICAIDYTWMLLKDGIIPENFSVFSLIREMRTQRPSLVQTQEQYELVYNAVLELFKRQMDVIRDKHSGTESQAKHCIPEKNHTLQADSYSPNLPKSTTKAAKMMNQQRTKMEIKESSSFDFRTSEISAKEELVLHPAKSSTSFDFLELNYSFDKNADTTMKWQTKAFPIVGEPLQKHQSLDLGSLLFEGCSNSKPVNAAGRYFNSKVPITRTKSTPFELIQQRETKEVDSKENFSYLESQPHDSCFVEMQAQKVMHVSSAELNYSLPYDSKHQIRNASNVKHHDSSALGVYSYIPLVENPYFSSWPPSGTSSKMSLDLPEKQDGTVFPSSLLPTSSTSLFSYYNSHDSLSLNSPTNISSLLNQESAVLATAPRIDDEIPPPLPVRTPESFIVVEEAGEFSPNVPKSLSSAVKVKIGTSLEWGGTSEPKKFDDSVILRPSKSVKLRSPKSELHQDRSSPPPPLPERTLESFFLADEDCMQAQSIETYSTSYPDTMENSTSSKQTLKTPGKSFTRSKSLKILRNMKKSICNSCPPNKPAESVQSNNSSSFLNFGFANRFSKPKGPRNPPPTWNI

MDA-MB-231 = experiment: Cytotoxicity against human MDA-MB-231 cells by MTT assay; assay type: functional, cell-based
[11] = biological target: T6, Dual specificity protein phosphatase CDC14A (Homo sapiens, UniProt Q9UNH5); experiment: Inhibition of phosphatase activity of human CDC14A using pNPP as a substrate after 10 mins by spectrophotometer analysis
T6 sequence (Q9UNH5 whole entry): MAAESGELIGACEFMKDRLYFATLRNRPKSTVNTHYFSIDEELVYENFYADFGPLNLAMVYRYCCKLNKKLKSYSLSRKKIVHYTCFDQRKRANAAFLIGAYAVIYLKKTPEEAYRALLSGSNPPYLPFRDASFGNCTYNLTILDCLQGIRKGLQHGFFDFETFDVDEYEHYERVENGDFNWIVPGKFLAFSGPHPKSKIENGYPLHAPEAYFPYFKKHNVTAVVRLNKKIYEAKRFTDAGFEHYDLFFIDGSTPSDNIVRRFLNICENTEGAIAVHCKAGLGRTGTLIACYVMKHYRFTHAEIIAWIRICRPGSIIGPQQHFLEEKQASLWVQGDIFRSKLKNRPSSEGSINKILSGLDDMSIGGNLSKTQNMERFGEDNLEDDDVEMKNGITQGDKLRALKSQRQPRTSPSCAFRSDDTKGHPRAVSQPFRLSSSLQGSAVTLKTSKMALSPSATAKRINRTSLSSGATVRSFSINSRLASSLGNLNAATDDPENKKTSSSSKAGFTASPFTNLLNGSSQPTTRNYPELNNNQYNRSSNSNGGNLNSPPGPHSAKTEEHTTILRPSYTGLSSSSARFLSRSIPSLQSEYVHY

[12] = biological target: T7, Tyrosine-protein phosphatase non-receptor type 7 (Homo sapiens, UniProt P35236); experiment: Inhibition of phosphatase activity of human HePTP using pNPP as a substrate after 10 mins by spectrophotometer analysis
T7 sequence (P35236 whole entry): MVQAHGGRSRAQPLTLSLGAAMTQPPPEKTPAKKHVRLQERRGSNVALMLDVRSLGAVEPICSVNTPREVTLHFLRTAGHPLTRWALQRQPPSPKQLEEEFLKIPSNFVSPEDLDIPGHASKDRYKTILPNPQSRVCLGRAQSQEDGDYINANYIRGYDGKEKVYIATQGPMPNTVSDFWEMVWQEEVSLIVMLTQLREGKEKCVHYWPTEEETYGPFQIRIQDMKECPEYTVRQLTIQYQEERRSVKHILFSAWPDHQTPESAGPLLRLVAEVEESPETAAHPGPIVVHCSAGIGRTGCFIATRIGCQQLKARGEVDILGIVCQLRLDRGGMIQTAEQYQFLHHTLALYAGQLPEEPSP

[13] = biological target: Receptor-type tyrosine-protein phosphatase beta (Homo sapiens, UniProt P23467); experiment: Inhibition of phosphatase activity of human PTPbeta using pNPP as a substrate after 10 mins by spectrophotometer analysis
[14] = biological target: Receptor-type tyrosine-protein phosphatase epsilon (Homo sapiens, UniProt P23469); experiment: Inhibition of phosphatase activity of human PTPepsilon using pNPP as a substrate after 10 mins by spectrophotometer analysis
Receptor-type tyrosine-protein phosphatase epsilon, sequence (P23469 whole entry): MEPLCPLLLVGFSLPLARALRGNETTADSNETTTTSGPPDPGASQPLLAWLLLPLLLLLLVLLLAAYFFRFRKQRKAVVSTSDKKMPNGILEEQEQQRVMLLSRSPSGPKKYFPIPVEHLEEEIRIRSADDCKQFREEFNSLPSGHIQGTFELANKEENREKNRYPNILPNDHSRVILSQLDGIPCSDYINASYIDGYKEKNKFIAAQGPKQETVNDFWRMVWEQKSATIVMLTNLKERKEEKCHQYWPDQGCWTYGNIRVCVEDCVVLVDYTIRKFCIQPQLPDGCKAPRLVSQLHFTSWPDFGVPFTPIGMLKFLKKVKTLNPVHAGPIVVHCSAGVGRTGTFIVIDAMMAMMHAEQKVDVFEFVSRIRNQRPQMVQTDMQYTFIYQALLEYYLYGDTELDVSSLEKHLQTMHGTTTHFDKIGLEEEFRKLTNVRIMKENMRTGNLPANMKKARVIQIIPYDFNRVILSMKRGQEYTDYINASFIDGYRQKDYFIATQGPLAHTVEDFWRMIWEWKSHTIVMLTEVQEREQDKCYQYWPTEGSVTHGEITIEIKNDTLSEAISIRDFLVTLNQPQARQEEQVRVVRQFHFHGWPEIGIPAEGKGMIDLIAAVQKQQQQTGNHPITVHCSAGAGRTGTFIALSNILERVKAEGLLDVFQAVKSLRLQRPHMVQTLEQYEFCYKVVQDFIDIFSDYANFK

[15] = biological target: T1, Tyrosine-protein phosphatase non-receptor type 11 (Homo sapiens); experiment: Inhibition of SHP2 in human NCI-H1975 cells assessed as reduction of EGF-induced ERK1/2 activation at 40 uM after 60 mins relative to control; assay type: cell-based
Method in brief: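 H1975 cells were stimulated with EGF and ERK1/2 and paxillin phosphorylation was assessed by immunoblot. Band intensities were quantified, and pERK1/2/total ERK1/2 or pPaxillin(Y118)/total paxillin ratios were normalized to the reference. Blots are representative of at least two independent experiments, with quantified values given as mean ± SD.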

SK-BR-3 = experiment: Growth inhibition of human SKBR3 cells expressing ErbB2 in 3D matrigel after 5 days; assay type: functional, cell-based
[16] = biological target: T1, Tyrosine-protein phosphatase non-receptor type 11 (Homo sapiens); experiment: Inhibition of SHP2 in human NCI-H1975 cells assessed as increase in EGF-induced paxillin phosphorylation at Y118 at 40 uM after 60 mins relative to control
[17] = biological target: T8, Tyrosine-protein phosphatase non-receptor type 11 (Homo sapiens, UniProt Q06124); experiment: Competitive inhibition of phosphatase activity of SHP2 (unknown origin) using pNPP as a substrate Lineweaver-Burk plot analysis
T8 sequence (Q06124 whole entry): T1 sequence (whole entry)
Method in brief: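 SHP2-catalysed hydrolysis of para-nitrophenyl phosphate measured with inhibitor at 0, 0.25, 0.5 and 0.75 μM. Inhibition mode assigned from a Lineweaver–Burk (double-reciprocal) plot.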

inhibition [1] | IC50 [2] | IC50 [3] | IC50 [4] | IC50 [5] | IC50 [6] | IC50 [7] | IC50 [8] | IC50 [9] | IC50 [10] | IC50 [11] | IC50 [12] | IC50 [13] | IC50 [14] | fold change (FC) [15] | fold change (FC) [16] | Ki [17] | SMILES | Activity (NCI-H1975) | Activity (MDA-MB-231) | growth inhibition (GI) (SK-BR-3)
inactive |  |  |  |  |  |  |  |  |  |  |  |  |  |  |  |  | O=C(O)C(=O)Nc1cccc(NC(=O)C(c2ccccc2)S(=O)(=O)O)c1 (stereo unspecified) |  |  | 
 | > 50 µM | > 50 µM | > 50 µM | > 50 µM | > 50 µM | > 50 µM | > 50 µM | > 50 µM | > 50 µM | > 50 µM | > 50 µM | > 50 µM | > 50 µM |  |  |  | O=C(Nc1ccc(NC(=O)C(c2ccccc2)S(=O)(=O)O)cc1)C(=O)Nc1ccc(-c2ccccc2)cc1 (stereo unspecified) | Dose-dependent effect | Dose-dependent effect | 
inactive |  |  |  |  |  |  |  |  |  |  |  |  |  |  |  |  | O=C(O)C(=O)Nc1ccc(CNC(=O)C(c2ccccc2)S(=O)(=O)O)cc1 (stereo unspecified) |  |  | 
 | > 50 µM | > 50 µM | > 50 µM | > 50 µM | > 50 µM | > 50 µM | > 50 µM | > 50 µM | > 50 µM | > 50 µM | > 50 µM | > 50 µM | > 50 µM | 0.6 | 1.3 | 0.51 µM | O=C(Nc1ccc(I)cc1)C(=O)Nc1ccc(NC(=O)C(c2ccccc2)S(=O)(=O)O)cc1 (stereo unspecified) | Dose-dependent effect | Dose-dependent effect | Dose-dependent effect
